From ChEMBL document CHEMBL5653631, “A Potent and Selective ULK1 Inhibitor Suppresses Autophagy and Sensitizes Cancer Cells to Nutrient Stress” (iScience, 2018)
Blank lines part the entries; values can stand above or below the compound they belong to.

Key:
[1] = biological target: Serine/threonine-protein kinase mTOR (Homo sapiens) (UniProt P42345); experiment: Inhibition of human recombinant FRAP at 500 nM related to control ULK1
[2] = biological target: Rho-associated protein kinase 1 (Homo sapiens) (UniProt Q13464); experiment: Inhibition of human recombinant ROCK1 at 500 nM in presence of ATP by radiometric assay relative to control
Sequence of Rho-associated protein kinase 1 (Homo sapiens) (Q13464 2-1354 limits assumed): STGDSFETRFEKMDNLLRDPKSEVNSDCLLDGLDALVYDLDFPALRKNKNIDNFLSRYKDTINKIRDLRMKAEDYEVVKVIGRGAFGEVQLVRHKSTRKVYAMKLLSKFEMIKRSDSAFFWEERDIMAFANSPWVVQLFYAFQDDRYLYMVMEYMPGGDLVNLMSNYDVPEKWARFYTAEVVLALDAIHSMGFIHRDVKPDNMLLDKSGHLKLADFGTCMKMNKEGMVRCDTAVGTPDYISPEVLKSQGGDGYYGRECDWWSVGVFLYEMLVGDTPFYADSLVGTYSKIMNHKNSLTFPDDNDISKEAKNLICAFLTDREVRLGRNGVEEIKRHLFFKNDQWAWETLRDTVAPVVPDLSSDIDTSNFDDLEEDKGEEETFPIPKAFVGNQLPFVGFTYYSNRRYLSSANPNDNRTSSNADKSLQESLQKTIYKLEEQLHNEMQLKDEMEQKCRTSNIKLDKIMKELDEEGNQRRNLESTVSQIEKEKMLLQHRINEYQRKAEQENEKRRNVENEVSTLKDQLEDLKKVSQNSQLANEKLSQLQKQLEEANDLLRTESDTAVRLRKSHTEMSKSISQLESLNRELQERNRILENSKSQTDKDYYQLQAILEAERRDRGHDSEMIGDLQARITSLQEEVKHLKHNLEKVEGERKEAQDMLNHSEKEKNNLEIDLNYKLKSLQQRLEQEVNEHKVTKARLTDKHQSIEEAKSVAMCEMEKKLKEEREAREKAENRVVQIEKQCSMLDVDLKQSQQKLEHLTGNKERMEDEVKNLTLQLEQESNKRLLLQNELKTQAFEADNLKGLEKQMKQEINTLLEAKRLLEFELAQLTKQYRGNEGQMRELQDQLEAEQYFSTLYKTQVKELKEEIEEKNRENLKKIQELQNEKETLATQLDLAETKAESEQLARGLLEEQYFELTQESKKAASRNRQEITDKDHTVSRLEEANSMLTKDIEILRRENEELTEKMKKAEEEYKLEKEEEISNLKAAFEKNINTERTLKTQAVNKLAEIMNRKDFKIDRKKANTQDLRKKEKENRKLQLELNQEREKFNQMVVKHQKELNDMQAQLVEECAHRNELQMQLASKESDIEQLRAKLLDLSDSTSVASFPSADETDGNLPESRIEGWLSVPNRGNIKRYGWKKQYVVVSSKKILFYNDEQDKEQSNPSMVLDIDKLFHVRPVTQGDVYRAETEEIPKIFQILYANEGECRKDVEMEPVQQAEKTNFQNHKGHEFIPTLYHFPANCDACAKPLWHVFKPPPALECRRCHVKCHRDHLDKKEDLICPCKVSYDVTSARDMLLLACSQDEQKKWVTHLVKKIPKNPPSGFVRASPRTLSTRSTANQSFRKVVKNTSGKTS

[3] = biological target: T1, Serine/threonine-protein kinase D3 (Homo sapiens) (UniProt O94806); experiment: Inhibition of human recombinant PKD3 at 500 nM related to control ULK1
T1 sequence (whole entry): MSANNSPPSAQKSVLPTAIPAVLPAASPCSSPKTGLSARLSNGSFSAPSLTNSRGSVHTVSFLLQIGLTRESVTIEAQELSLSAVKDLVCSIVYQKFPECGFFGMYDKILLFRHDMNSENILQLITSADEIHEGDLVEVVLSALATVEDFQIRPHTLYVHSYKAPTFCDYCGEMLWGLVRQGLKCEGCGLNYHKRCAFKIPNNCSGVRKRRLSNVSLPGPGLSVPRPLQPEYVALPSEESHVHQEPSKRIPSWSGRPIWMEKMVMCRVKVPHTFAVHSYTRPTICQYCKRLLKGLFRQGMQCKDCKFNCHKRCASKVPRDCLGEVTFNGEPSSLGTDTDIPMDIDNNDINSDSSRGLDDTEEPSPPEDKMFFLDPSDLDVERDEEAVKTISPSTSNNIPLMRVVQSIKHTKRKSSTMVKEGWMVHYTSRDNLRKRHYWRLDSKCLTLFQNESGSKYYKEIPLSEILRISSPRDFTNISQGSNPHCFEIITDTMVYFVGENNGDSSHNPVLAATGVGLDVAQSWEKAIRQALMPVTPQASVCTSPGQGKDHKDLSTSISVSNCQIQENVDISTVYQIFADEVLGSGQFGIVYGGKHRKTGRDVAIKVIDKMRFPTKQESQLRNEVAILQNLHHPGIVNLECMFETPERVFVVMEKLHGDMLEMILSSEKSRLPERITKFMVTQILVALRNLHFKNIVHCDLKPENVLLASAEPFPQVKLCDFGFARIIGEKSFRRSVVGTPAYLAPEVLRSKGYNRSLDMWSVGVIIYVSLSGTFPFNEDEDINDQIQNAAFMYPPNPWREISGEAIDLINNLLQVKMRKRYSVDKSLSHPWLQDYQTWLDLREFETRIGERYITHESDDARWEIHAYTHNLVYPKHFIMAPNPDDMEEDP

[4] = biological target: Tyrosine-protein kinase HCK (Homo sapiens) (UniProt P08631); experiment: Inhibition of human recombinant HCK at 500 nM related to control ULK1
Sequence of Tyrosine-protein kinase HCK (Homo sapiens) (P08631 2-526 limits assumed): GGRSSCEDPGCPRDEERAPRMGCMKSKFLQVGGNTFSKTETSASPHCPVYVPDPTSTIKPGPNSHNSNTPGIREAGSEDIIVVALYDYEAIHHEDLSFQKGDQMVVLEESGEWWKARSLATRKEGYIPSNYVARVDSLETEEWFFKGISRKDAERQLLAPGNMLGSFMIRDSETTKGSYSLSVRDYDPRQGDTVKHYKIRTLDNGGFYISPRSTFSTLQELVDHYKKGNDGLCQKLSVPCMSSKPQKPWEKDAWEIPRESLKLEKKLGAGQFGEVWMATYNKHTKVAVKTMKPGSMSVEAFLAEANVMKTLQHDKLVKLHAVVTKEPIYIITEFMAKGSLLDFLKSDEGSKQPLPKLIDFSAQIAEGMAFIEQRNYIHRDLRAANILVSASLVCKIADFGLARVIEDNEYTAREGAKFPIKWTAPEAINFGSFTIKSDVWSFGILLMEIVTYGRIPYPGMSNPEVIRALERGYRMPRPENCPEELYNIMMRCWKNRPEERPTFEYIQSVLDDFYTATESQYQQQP

[5] = biological target: T2, G protein-coupled receptor kinase 3 (Homo sapiens) (UniProt P35626); experiment: Inhibition of human recombinant BARK2 at 40 nM in presence of ATP by radiometric assay relative to control
T2 sequence (whole entry): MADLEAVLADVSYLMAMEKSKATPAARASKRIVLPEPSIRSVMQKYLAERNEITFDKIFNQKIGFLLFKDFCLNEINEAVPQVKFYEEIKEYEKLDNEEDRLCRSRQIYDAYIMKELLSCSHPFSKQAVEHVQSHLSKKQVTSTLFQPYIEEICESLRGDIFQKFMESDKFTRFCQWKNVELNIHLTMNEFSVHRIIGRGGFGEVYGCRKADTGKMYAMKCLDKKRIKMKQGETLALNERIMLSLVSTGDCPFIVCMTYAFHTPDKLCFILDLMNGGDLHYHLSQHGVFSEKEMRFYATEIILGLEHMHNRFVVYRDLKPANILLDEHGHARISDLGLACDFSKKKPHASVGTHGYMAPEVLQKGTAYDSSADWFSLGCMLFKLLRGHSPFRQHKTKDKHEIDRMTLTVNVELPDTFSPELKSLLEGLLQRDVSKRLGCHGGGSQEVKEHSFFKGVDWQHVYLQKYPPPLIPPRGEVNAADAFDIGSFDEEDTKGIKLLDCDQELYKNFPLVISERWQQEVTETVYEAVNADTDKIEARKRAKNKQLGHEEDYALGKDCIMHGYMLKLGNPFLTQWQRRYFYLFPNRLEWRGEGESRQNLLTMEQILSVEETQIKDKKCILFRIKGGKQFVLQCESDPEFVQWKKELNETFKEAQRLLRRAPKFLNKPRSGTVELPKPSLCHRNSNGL
Summary of the method: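 Part of a radiometric in vitro activity panel of 327 recombinant human kinases. Each kinase was tested in duplicate at one inhibitor concentration. Activity remaining was expressed as a percentage of the vehicle control, and percent inhibition was taken as 100 minus that value.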

[6] = biological target: Insulin receptor (Homo sapiens) (UniProt P06213); experiment: Inhibition of human recombinant INSR at 15 nM related to control ULK1
Sequence of Insulin receptor (Homo sapiens) (P06213 28-758 limits assumed): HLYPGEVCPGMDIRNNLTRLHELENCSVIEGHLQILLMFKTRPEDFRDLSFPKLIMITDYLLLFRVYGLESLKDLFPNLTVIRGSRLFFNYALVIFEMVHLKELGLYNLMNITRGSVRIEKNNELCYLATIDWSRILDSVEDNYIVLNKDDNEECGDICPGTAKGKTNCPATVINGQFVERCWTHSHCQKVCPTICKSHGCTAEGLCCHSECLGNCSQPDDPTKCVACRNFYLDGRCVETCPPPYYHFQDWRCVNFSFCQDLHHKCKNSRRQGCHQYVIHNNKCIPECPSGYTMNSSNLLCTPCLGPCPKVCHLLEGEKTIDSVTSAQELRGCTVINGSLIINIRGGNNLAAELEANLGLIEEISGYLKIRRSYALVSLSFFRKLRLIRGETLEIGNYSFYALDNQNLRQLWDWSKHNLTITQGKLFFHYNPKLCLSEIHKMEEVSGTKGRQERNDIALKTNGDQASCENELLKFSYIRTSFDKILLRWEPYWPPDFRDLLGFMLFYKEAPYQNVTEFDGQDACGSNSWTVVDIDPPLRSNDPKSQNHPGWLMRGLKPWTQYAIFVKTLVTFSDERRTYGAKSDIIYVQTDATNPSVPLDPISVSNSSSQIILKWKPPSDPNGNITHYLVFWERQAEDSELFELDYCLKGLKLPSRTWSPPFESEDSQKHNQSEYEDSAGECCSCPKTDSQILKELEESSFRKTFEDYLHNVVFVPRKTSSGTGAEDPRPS
Sequence of Insulin receptor (Homo sapiens) (P06213 763-1382 limits assumed): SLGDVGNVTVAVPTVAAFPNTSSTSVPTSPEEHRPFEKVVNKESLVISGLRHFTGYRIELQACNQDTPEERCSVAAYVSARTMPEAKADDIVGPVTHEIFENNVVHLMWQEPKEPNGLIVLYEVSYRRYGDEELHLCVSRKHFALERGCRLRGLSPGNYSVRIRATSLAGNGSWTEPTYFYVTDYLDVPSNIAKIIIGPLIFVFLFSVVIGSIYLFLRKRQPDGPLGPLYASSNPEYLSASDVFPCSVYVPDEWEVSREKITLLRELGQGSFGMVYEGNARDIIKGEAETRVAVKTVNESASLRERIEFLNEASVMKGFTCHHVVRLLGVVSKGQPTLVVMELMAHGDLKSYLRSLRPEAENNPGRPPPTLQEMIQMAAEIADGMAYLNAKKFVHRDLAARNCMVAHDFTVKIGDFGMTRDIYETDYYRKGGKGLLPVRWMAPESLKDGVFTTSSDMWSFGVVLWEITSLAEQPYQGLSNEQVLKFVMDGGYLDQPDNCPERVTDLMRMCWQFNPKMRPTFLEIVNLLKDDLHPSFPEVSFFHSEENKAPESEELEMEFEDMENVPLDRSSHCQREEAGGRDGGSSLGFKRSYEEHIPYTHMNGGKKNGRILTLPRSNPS

[7] = biological target: Serine/threonine-protein kinase 25 (Homo sapiens) (UniProt O00506); experiment: Inhibition of human recombinant YSK1 at 15 nM related to control ULK1
Sequence of Serine/threonine-protein kinase 25 (Homo sapiens) (O00506 whole entry, looked up): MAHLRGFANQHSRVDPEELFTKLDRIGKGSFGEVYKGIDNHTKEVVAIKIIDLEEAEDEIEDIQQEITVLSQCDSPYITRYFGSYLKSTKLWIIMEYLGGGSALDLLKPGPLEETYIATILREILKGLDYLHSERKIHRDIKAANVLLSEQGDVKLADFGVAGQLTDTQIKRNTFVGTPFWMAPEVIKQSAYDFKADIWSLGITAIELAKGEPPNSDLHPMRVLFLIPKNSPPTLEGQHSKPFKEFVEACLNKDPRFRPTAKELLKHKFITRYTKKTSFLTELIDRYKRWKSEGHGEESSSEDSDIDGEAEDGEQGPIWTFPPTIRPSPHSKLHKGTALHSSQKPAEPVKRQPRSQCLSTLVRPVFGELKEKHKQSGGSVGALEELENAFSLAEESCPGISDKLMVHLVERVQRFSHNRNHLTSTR

- fold change (FC) [1]: 0
- inhibition [2]: 0%
- fold change (FC) [3]: 0
- fold change (FC) [4]: 0.23
Compound: CNC(=O)c1ccccc1Oc1nc(Nc2cc(OC)c(OC)c(OC)c2)ncc1Br

- inhibition [5]: 7%
Compound: O=C(N[C@@H](C1CC1)C(F)(F)F)c1cc(-c2cnn3cc(-c4ccc(F)cc4)cnc23)cs1

- fold change (FC) [6]: 0
- fold change (FC) [7]: 0
Compound: CC(C)[C@H](NC(=O)c1cc(-c2cnn3cc(-c4ccc(OCCN5CCCCC5)cc4)cnc23)cs1)C(F)(F)F
